One block for each molecule: values may come before it. Activity calls are given as the source filed them. No cut-off for these calls is given here.
Assays:
[1] = Cytotoxicity against human LN229 cells assessed as growth inhibition at 0.6 uM incubated for 48 hrs by MTT assay relative to control; format: functional, LN-229; design: scale not given: the % may be the effect or the level left
[2] = Drug uptake in human LN229 cell nucleus at 0.6 uM incubated for 48 hrs by confocal microscopy; format: ADME, cell-based; details: ln229, 48 h
How it was run: (§1)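 LN229 cells were treated for 48 h at […] and fixed in 4% paraformaldehyde. Nuclei were counterstained with DAPI and vimentin immunostained. Compound localisation was imaged by its red signal using confocal microscopy.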

[3] = (§2) Cytotoxicity against rat H9c2 cells assessed as cell growth at 2.5 uM incubated for 48 hrs by MTT assay relative to control; format: cell-based; details: H9c2 cells, read-out: Activity
H9c2 [4] = experiment: Cytotoxicity against rat H9c2 cell membrane assessed as induction of lipid peroxidation at 2.5 uM incubated for 48 hrs by TBARS method; format: cell-based; details: h9c2, 48 h
How it was run: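 H9C2 cells were treated for 48 h at […] and lysed in ice-cold Tris/NaCl/EDTA/1% Triton with protease inhibitors. Membranes were pelleted at 1200 g for 10 min and the protein content measured. Membrane aliquots were heated at 100 °C for 30 min in 15% TCA/0.3% TBA in 0.12 N HCl, cooled and centrifuged, and the TBA adduct read at 532 nm. Values are per mg protein, mean ± SEM, n=3.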

[5] = Antiproliferative activity against human BxPC3 cells assessed as growth inhibition incubated for 48 hrs by MTT assay; format: functional, cell-based; details: BXPC-3, 48 h
How it was run: (§3)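 Cell lines were grown at 37 °C in 5% CO2 with 10% FBS and penicillin/streptomycin, in DMEM for HuH7 and LN229 and in RPMI-1640 for BxPC3 and MCF7. Cells were seeded at 10^5 per well and left 24 h to attach. Compounds were then added at […] for 48 h. MTT at 1 mg/mL was applied for 2 h at 37 °C in the dark, formazan was dissolved in DMSO and read at 570 nm. Results are relative to 0.5% DMSO vehicle control, with IC50 by linear/polynomial regression, in triplicate.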

[6] = Antiproliferative activity against human HuH7 cells assessed as growth inhibition incubated for 48 hrs by MTT assay; format: functional, cell-based; details: Huh-7, 48 h; how it was run: as §3
LN-229 [7] = experiment: Inhibition of glucose uptake in human LN229 cells assessed as glucose concentration per ug protein at 0.6 uM incubated for 48 hrs by liquid scintillation method (reference value: 98 +/- 8 mg/dl/ug protein); format: functional
[8] = Antiproliferative activity against human LN229 cells assessed as growth inhibition incubated for 48 hrs by MTT assay; format: functional, cell-based; details: LN-229, 48 h; how it was run: as §3
MCF7 = experiment: Antiproliferative activity against human MCF7 cells assessed as growth inhibition incubated for 48 hrs by MTT assay; format: functional, cell-based; details: MCF7, 48 h; how it was run: as §3
H9c2 [9] = experiment: as §2; format: cell-based; details: h9c2, 48 h, 2.5 µM
[10] = Drug uptake in human LN229 cell cytoplasm at 0.6 uM incubated for 48 hrs by confocal microscopy; format: ADME, cell-based; details: ln229, 48 h; how it was run: as §1
LN-229 [11] = experiment: Induction of lipid peroxidation in human LN229 cells assessed as increase in TBARS level at 0.6 uM incubated for 48 hrs by TBARS assay; format: functional
How it was run: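 LN229 cells in DMEM with 10% FBS, treated 48 h. Lysed in ice-cold Tris/NaCl/EDTA/1% Triton with protease inhibitors, spun 1200 g for 10 min; membrane pellet redissolved and protein measured. Membranes heated with 15% TCA/0.3% TBA in 0.12 N HCl at 100 °C for 30 min, cooled, spun 15,000 g, read at 532 nm. TBARS expressed per mg protein; mean of three experiments.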

LN-229 [12] = experiment: Induction of apoptosis in human LN229 cells assessed as caspase-3 activation at 0.6 uM incubated for 48 hrs by cell-free caspase-3 activity assay
[13] = Down regulation of AKT expression in human LN229 cells at 0.6 uM incubated for 48 hrs by Western blot method; format: functional, cell-based; details: LN-229
How it was run: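 LN229 cells grown in DMEM with 10% FBS and penicillin/streptomycin at 37 °C, 5% CO2, treated 48 h. Cells washed in ice-cold PBS/BSA and lysed in Triton/deoxycholate buffer with protease inhibitors. Equal protein run on SDS-PAGE, then nitrocellulose. Anti-AKT overnight in TBS/1% milk/0.05% Tween 20; tubulin also probed. HRP secondary 1 h at room temperature.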

LN-229 [14] = experiment: Inhibition of glucose uptake in human LN229 cells assessed as glucose concentration per ug protein at 0.6 uM incubated for 48 hrs by liquid scintillation method relative to control; format: functional
LN-229 [15] = experiment: Induction of cell differentiation in human LN229 cells assessed as vimentin remodelling at 0.6 uM incubated for 48 hrs by immunostaining method; format: functional, cell-based
How it was run: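 LN229 cells were treated for 48 h at […], fixed in 4% paraformaldehyde and permeabilised 5 min in 1% Triton. They were stained with anti-vimentin (1:1000) followed by Cy3 anti-rabbit IgG (1:200, 45 min), with DAPI nuclei, and imaged by confocal microscopy.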

SMILES: Cl.O=C(CN1CCCCC1)N[C@@]1(C(=O)NCc2ccc(Cl)cc2)CSC2=C1C(=O)c1ccccc1C2=O
Activity [1]: 50%

SMILES: Cl.O=C(CN1CCCCC1)N[C@]1(C(=O)NCc2ccc(Cl)cc2)CSC2=C1C(=O)c1ccccc1C2=O
Activity [1]: 48%

SMILES: COc1cccc2c1C(=O)c1c(O)c3c(c(O)c1C2=O)C[C@@](O)(C(=O)CO)C[C@@H]3O[C@H]1C[C@H](N)[C@H](O)[C@H](C)O1 [DOXORUBICIN]
Drug uptake [2]: Active
viability at 48 h, 2.5 µM [3]: 53%
Activity (H9c2 [4]): Toxic
IC50 [5]: 1.78 µM
IC50 [6]: 1.11 µM
Activity (LN-229 [7]): 120 mg/dL
IC50 [8]: 2.25 µM

SMILES: O=C(NC1(CO)CSC2=C1C(=O)c1ccccc1C2=O)c1ccc(Cl)cc1 (configuration not stated)
IC50 [5]: > 10 µM
IC50 (MCF7): > 10 µM
IC50 [6]: > 10 µM
IC50 [8]: > 10 µM

SMILES: O=C(CNc1ccc(Cl)cc1)NC1(CO)CSC2=C1C(=O)c1ccccc1C2=O (configuration not stated)
IC50 [5]: 2.18 µM
IC50 (MCF7): 2.12 µM
IC50 [6]: 3.51 µM
IC50 [8]: 1.23 µM

SMILES: O=C(CNCc1ccc(Cl)cc1)NC1(CO)CSC2=C1C(=O)c1ccccc1C2=O (configuration not stated)
IC50 [5]: 1.68 µM
IC50 (MCF7): 1.72 µM
IC50 [6]: 3.9 µM
IC50 [8]: 1.25 µM

Second part, led by results:

IC50 (MCF7): 1.26 µM
SMILES: Cl.O=C(CN1CCCCC1)NC1(CO)CSC2=C1C(=O)c1ccccc1C2=O (configuration not stated)
viability at 48 h, 2.5 µM [3]: 83%
Activity (H9c2 [4]): Toxic
IC50 [5]: 2.51 µM
IC50 [6]: 0.96 µM
IC50 [8]: 0.51 µM

IC50 (MCF7): 0.47 µM
SMILES: O=C(NC1(C(=O)NCc2ccc(Cl)cc2)CSC2=C1C(=O)c1ccccc1C2=O)c1ccc(Cl)cc1 (configuration not stated)
viability at 48 h, 2.5 µM [3]: 61%
Activity (H9c2 [4]): Toxic
IC50 [5]: 0.66 µM
IC50 [6]: 0.44 µM
IC50 [8]: 0.32 µM

Drug uptake [10]: Active
IC50 (MCF7): 0.82 µM
SMILES: Cl.O=C(CN1CCCCC1)NC1(C(=O)NCc2ccc(Cl)cc2)CSC2=C1C(=O)c1ccccc1C2=O (configuration not stated)
Activity (H9c2 [9]): Non-toxic
Activity (H9c2 [4]): Non-toxic
fold change (FC) (LN-229 [11]): 5
IC50 [5]: 0.83 µM
Activity [1]: 50%
IC50 [6]: 1.02 µM
fold change (FC) (LN-229 [12]): 3
Activity (LN-229 [7]): 215 mg/dL
fold change (FC) [13]: 2
fold change (FC) (LN-229 [14]): 2.2
Activity (LN-229 [15]): Active
IC50 [8]: 0.61 µM

Source: ChEMBL document CHEMBL3621080, “Dihydrithieno[2,3-b]naphto-4,9-dione analogues as anticancer agents: Synthesis and in cell pharmacological studies” (Eur J Med Chem, 2015)
